The record followed here is ChEMBL document CHEMBL1909510, “Synthesis and evaluation of cytotoxic effects of hanultarin and its derivatives” (Bioorg Med Chem Lett, 2011).

What all share (assay type): functional, cell-based
In one assay the test system is SK-OV-3. Kind of assay: Cytotoxicity against human SKOV3 cells after 48 hrs by sulforhodamine B assay. As to conditions: SK-OV-3, 48 h. Summed up: (§1)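 SRB assay, done in triplicate on each cell line across 1.56–50 µg/mL; IC50 determined per cell line. Lines are A549 (human lung cancer), B16F10 (mouse melanoma), HCT-15 (human colon), SKOV3 (human ovary) and SKMel2 (human skin).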
A general note: The SRB assay estimates cell density from bound dye.

The subject of the next assay is HCT-15. Kind of assay: Cytotoxicity against human HCT15 cells after 48 hrs by sulforhodamine B assay. As to conditions: HCT-15, 48 h. The method, boiled down:
as §1

Another assay deals with B16-F10. Kind of assay: Cytotoxicity against mouse B16F10 cells after 48 hrs by sulforhodamine B assay. As to conditions: B16-F10, 48 h. The method, boiled down: as §1
Assay [1] deals with A549. Kind of assay: Cytotoxicity against human A549 cells after 48 hrs by sulforhodamine B assay. As to conditions: A549, 48 h. Summed up:
as §1

The test system of another assay is SK-MEL-2. Kind of assay: Cytotoxicity against human SK-MEL-2 cells after 48 hrs by sulforhodamine B assay. As to conditions: SK-MEL-2, 48 h. The method, boiled down: as §1
The test system of assay [2] is A549. Kind of assay: Induction of actin disruption in human A549 cells at IC50 after 48 hrs by immunocytochemical analysis.
The subject of assay [3] is A549. Kind of assay: Induction of nucleus disruption in human A549 cells at IC50 after 48 hrs by immunocytochemical analysis.
The subject of assay [4] is A549. Kind of assay: Induction of microtubule disruption in human A549 cells at IC50 after 48 hrs by immunocytochemical analysis.

The source made the active and inactive calls. The calls are words filed in the database; no cut-off is given here.

A word on the IC50: it is the concentration at which inhibition is half-maximal. A high value points to weaker potency. On to `COc1cc(CC(=O)OC[C@H](Cc2ccc(O)c(OC)c2)[C@H](CO)Cc2ccc(O)c(OC)c2)ccc1O` (racemic), for which the IC50 in the assay with SK-OV-3 is over 76 µM; with HCT-15, 52.2 µM; in the assay on B16-F10 it was 71.8 µM; in the assay on A549 [1], 65.3 µM; with SK-MEL-2, over 76 µM.

As to `COc1cc(CC(=O)OC[C@H](Cc2ccc(O)c(OC)c2)[C@H](COC(=O)Cc2ccc(O)c(OC)c2)Cc2ccc(O)c(OC)c2)ccc1O` (racemic), the IC50 with SK-OV-3 turned out to be 30.8 µM; with HCT-15 it was 15.9 µM; in the assay on B16-F10 it was 13.3 µM; with A549 [1] it was 17.5 µM; in the assay on SK-MEL-2, 14.2 µM. In addition, the result with A549 [2] and in the assay with A549 [4] was Active. In addition, the result with A549 [3] was inactive.

Turning to `COc1cc(CCC(=O)OC[C@H](Cc2ccc(O)c(OC)c2)[C@H](CO)Cc2ccc(O)c(OC)c2)ccc1O` (racemic), the IC50 is over 74 µM with SK-OV-3; 49.6 µM with HCT-15; 68.4 µM in the assay on B16-F10; 65.7 µM with A549 [1]; 64 µM in the assay on SK-MEL-2.

`COc1cc(CCC(=O)OC[C@H](Cc2ccc(O)c(OC)c2)[C@H](COC(=O)CCc2ccc(O)c(OC)c2)Cc2ccc(O)c(OC)c2)ccc1O` (racemic): the IC50 with SK-OV-3 came out at 35.9 µM; with HCT-15 it was 10 µM; in the assay on B16-F10, 12.8 µM; with A549 [1], 12.1 µM; in the assay on SK-MEL-2 it was 10.3 µM. Moreover, the outcome in the assay on A549 [2] and in the assay with A549 [4] was Active. The result with A549 [3] was inactive.

In the case of `COc1cc(/C=C/C(=O)OC[C@H](Cc2ccc(O)c(OC)c2)[C@H](COC(=O)/C=C/c2ccc(O)c(OC)c2)Cc2ccc(O)c(OC)c2)ccc1O` (racemic), the half-maximal inhibitory concentration (IC50) in the assay with SK-OV-3 was determined as 21.7 µM; with HCT-15 it was 8.3 µM; in the assay on B16-F10, 9.8 µM; in the assay with A549 [1], 7.1 µM; with SK-MEL-2, 8.3 µM. In addition, the result in the assay on A549 [2] and with A549 [4] was Active. The result in the assay with A549 [3] was inactive.

As for `COc1cc(C[C@@H](CO)[C@H](CO)Cc2ccc(O)c(OC)c2)ccc1O` (racemic) [(+)-SECOISOLARICIRESINOL], the half-inhibitory concentration (IC50) in the assay on SK-OV-3, in the assay on HCT-15, with B16-F10, in the assay with A549 [1] and in the assay on SK-MEL-2 was over 110 µM each time.

As for `COc1cc(/C=C/C(=O)OC[C@H](Cc2ccc(O)c(OC)c2)[C@H](CO)Cc2ccc(O)c(OC)c2)ccc1O` (racemic) [HANULTARIN], the IC50 in the assay with SK-OV-3 is 63.9 µM; in the assay with HCT-15 it was 29.3 µM; with B16-F10, 21.4 µM; in the assay on A549 [1], 29.5 µM; with SK-MEL-2 it was 17.3 µM. Moreover, the outcome in the assay on A549 [2] and in the assay on A549 [4] was Active. The outcome in the assay on A549 [3] was inactive.
